For one experiment, the system named is Splenocyte. Kind of experiment: Induction of cell proliferation in splenocytes isolated from BALB/c mouse infected with Leishmania major MRHO/SU/59/P, zymodeme LV39 assessed as increase in [3H]-thymidine incorporation at 1 to 10 ug/ml […] and measured after 18 hrs by liquid scintillation counter method. Type of experiment: functional, cell-based. In a few lines: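 Female BALB/c mice were infected subcutaneously with 2×10^6 stationary-phase L. major promastigotes. Splenocytes were taken one month later and plated in triplicate at 2×10^6 cells/mL with peptide at 1, 5 or 10. Cultures ran 96 h at 37°C, 5% CO2, with 3H-thymidine (2 µCi/mL) added for the last 18 h and read by scintillation. The result is Δcpm against medium wells; Δcpm >2000 with SI >2 counted as positive.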

In experiment [1] the test system is BMDC. Kind of experiment: Immunomodulatory activity in LPS stimulated BALB/c mouse bone marrow-derived dendritic cells assessed as increase in IL-12 level at 10 ug/ml after 24 hrs by FACS analysis (reference value: 44%). Type of experiment: functional.
Experiment [2] concerns BMDC. As to the kind of experiment: Immunomodulatory activity in […] mouse bone marrow-derived dendritic cells assessed as increase in IL-10 level at 10 ug/ml after 24 hrs by FACS analysis. Type of experiment: functional, cell-based.
The test system of experiment [3] is BMDC. As to the kind of experiment: Immunomodulatory activity in LPS stimulated BALB/c mouse bone marrow-derived dendritic cells assessed as increase in IFN-gamma level at 10 ug/ml after 24 hrs by FACS analysis (reference value: 20%). Format: functional.
Experiment [4] deals with BMDC. As to the kind of experiment: Immunomodulatory activity in LPS stimulated BALB/c mouse bone marrow-derived dendritic cells assessed as increase in surface CD80 expression at 10 ug/ml after 24 hrs by FACS analysis (reference value: 26%).
Experiment [5] relates to BMDC. As to the kind of experiment: Immunomodulatory activity in […] mouse bone marrow-derived dendritic cells assessed as up-regulation of co-stimulatory molecules at 10 ug/ml after 24 hrs by FACS analysis. Format: functional, cell-based.
The test system of experiment [6] is BMDC. Kind of experiment: Immunomodulatory activity in LPS stimulated BALB/c mouse bone marrow-derived dendritic cells assessed as increase in surface CD86 expression at 10 ug/ml after 24 hrs by FACS analysis (reference value: 58%).
Experiment [7] relates to BMDC. Kind of experiment: Immunomodulatory activity in LPS stimulated BALB/c mouse bone marrow-derived dendritic cells assessed as up-regulation of TNF-alpha mRNA expression at 10 ug/ml after 2 to 12 hrs by qPCR analysis. Type of experiment: functional, cell-based. In a few lines: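 Day-9 BM-DCs (5×10^6 per group) were cultured with peptide for 2, 6 and 12 h, with LPS and medium controls. TNF-α mRNA was measured by RT and semi-quantitative PCR, and products were run on 2% agarose gels. Band densitometry was normalised to β-actin and given as arbitrary units, from three independent experiments.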

The subject of experiment [8] is BMDC. As to the kind of experiment: Immunomodulatory activity in LPS stimulated BALB/c mouse bone marrow-derived dendritic cells assessed as increase in IL-10 level at 10 ug/ml after 24 hrs by FACS analysis (reference value: 27%). Format: functional.
Experiment [9] deals with BMDC. As to the kind of experiment: Immunomodulatory activity in […] mouse bone marrow-derived dendritic cells assessed as increase in IL-12 level at 10 ug/ml after 24 hrs by FACS analysis. Format: functional, cell-based.
Experiment [10] concerns BMDC. Kind of experiment: Immunomodulatory activity in LPS stimulated BALB/c mouse bone marrow-derived dendritic cells assessed as increase in IL-4 level at 10 ug/ml after 24 hrs by FACS analysis (reference value: 48%). Type of experiment: functional.

Calls of active or inactive are those of the source. The calls are words filed in the database; no cut-off is given here.

Turning to H-KPSSIQQRAIAPFTRGG-OH, the result with Splenocyte was Active. The outcome in the experiment on BMDC [1] was inactive.
On to H-IQQRAIAPFTRGGDII-OH, for which the outcome in the experiment with Splenocyte, in the experiment with BMDC [2], in the experiment on BMDC [5], in the experiment on BMDC [7] and in the experiment with BMDC [9] was Active. The Activity with BMDC [3] turned out to be 40%; in the experiment with BMDC [4], 43%; in the experiment on BMDC [1], 65%; in the experiment on BMDC [6], 77%; in the experiment on BMDC [8] it was 43%; in the experiment with BMDC [10], 64%.
On to H-PKDIQVALFSATMPEEVL-OH, for which, in the experiment with Splenocyte, the outcome was Active. For the same substance, the result with BMDC [1] was inactive.
The like results for H-FLDDQPGVRPIPSFDDM-OH were, in that order, “Active” and “inactive”.
On to H-TRELALQTAEVISRIGE-OH, for which the result in the experiment with Splenocyte was Active. In addition, in the experiment with BMDC [1], the outcome was inactive.

Values taken from ChEMBL document CHEMBL4177589, “In silico analysis and in vitro evaluation of immunogenic and immunomodulatory properties of promiscuous peptides derived from Leishmania infantum eukaryotic initiation factor” (2017).
